Source: publication PMC5928661 (Molecular Medicine Reports, 2018)

Key:
HepG2.A64 cells = test: Cell proliferation; type: cell-based, human; details: HepG2.A64, CCK-8, 96 h
Procedure, shortened: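 HepG2-derived cells carrying ETV-resistant HBV, kept in DMEM with 10% FBS, penicillin-streptomycin and 300 µg/ml geneticin at 37°C, 5% CO2. Seeded at 3×10^3 cells/well; after 24 h, drug dilution series in conditioned medium were added and renewed every other day for 4 days. CCK-8 was added, then 1~4 h incubation and absorbance at 450 nm. Five replicates, three independent experiments; IC50 calculated.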

[1] = system: wild-type HBV (HepG2.4D14 cells); test: Cell-based antiviral assay, supernatant HBV DNA by qPCR; details: Hepatitis B virus, 96 h, read-out: EC50 against HBV
[2] = system: ETV-resistant HBV (HepG2.A64 cells); test: as above; set-up: species or system hepatitis B virus; details: for EC50: Hepatitis B virus, HepG2.A64, 96 h, read-out: EC50 against HBV
MRP4 (HepG2.4D14 cells) = target: T1, MRP4 (HepG2.4D14 cells) (Homo sapiens, UniProt O15439); type: in vitro ADME; details: HepG2.4D14, drug 4 days, 5 µM MK571 48 h, LCMS
T1 sequence (O15439 1-1325): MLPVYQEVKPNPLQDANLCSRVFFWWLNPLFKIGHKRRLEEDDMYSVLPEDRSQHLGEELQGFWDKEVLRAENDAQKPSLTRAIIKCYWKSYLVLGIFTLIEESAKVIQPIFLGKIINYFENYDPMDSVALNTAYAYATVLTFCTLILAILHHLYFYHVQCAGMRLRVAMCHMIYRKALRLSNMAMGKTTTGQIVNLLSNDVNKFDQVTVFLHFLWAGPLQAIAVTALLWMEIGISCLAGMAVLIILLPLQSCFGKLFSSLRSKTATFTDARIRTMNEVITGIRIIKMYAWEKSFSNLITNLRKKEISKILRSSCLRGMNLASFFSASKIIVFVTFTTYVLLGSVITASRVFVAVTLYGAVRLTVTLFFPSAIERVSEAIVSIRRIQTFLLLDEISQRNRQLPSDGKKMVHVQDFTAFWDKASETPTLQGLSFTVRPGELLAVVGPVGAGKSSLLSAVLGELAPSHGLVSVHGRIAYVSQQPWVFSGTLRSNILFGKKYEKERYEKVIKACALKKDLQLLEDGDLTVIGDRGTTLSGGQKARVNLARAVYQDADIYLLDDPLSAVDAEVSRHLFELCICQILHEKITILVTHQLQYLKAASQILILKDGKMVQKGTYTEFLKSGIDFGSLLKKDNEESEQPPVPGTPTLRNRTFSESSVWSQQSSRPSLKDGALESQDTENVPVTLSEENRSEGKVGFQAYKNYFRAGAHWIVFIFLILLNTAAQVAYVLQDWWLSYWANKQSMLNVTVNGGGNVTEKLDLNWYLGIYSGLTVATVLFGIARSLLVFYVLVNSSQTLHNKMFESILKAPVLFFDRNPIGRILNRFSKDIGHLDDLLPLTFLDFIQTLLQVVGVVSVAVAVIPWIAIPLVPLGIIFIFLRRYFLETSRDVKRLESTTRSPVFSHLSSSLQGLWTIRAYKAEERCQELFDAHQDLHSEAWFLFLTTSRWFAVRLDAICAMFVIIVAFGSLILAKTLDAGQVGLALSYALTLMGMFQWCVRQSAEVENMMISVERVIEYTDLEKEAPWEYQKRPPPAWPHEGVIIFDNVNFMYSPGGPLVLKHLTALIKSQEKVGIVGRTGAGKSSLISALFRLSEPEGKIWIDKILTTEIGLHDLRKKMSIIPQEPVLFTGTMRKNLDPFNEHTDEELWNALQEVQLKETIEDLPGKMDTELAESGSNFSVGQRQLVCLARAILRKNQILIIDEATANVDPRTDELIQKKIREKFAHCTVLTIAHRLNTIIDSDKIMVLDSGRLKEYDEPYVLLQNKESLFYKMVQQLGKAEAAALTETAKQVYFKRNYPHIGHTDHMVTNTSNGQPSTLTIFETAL

MRP4 (HepG2.A64 cells) = target: T2, MRP4 (HepG2.A64 cells) (Homo sapiens, UniProt O15439); type: in vitro ADME; details: HepG2.A64, drug 4 days, 5 µM MK571 4 h, LCMS
T2 sequence (O15439 1-1325): T1 sequence (O15439 1-1325)

| Compound | Doses at which apparent cytotoxicity was observed (HepG2.A64 cells) | EC50 [1] [µM] | EC50 [2] [µM] | Extracellular concentration in presence of MK571 vs control (absence of MK571) (MRP4 (HepG2.4D14 cells)) | Extracellular concentration in presence of MK571 vs control (absence of MK571) (MRP4 (HepG2.A64 cells)) | Fold resistance (mutant EC50 to wild-type EC50) ([2]; HepG2.A64 vs HepG2.4D14) [fold] | Intracellular accumulation in presence of MK571 vs control (absence of MK571) (MRP4 (HepG2.4D14 cells)) | Intracellular accumulation in presence of MK571 vs control (absence of MK571) (MRP4 (HepG2.A64 cells)) |
| --- | --- | --- | --- | --- | --- | --- | --- | --- |
| CN(C)C(=O)CCSC(SCCC(=O)O)c1cccc(/C=C/c2ccc3ccc(Cl)cc3n2)c1 (stereo not shown) [MK571, 3-([(3-(2-[7-chloro-2-quinolinyl]ethyl)phenyl]-[(3-dimethylamino-3-oxoporphyl)-thio)-methyl]-thio) propanoic acid] | above 10 µM |  |  |  |  |  |  |  |
| C=C1[C@H](CO)[C@@H](O)C[C@@H]1n1cnc2c(=O)[nH]c(N)nc21 [ETV, entecavir] | above 10 µM | 0.13 ± 0.02 | 6.28 ± 0.07 | slightly reduced | slightly reduced |  |  |  |
| C[C@H](Cn1cnc2c(N)ncnc21)OCP(=O)(O)O [TFV, tenofovir] | above 10 µM | 3.24 ± 0.01 | 11.43 ± 0.09 | slightly reduced | slightly reduced | 3.5 | markedly increased | markedly increased |
| Nc1ccn([C@@H]2CS[C@H](CO)O2)c(=O)n1 [LAM, lamivudine] | above 10 µM | 4.14 ± 0.03 | 5.94 ± 0.2 | slightly reduced | slightly reduced |  |  |  |
